experiment: Toxicity liver stage against HepG2, at 10uM; format: cell-based; set-up: test concentration 10 uM, cell line HepG2-A16-CD81EGFP; conditions: human, HepG2-A16-CD81EGFP cells; read-out: INHIBITION
Summary of the method: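 Uninfected HepG2-A16-CD81EGFP cells, 3 × 10^3 per well, 1536-well, plated on prespotted compound at 10 μM final, parasite-free screening media added to match infected plates; puromycin 10 μM positive, DMSO 0.5% negative; run in parallel with 48 h PbLuc assay at 37 °C, 5% CO2; viability by CellTiter-Glo luminescence, normalized to controls.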

SMILES	cytotoxicity at 10 µM [%]
COc1ccc(-c2csc(N)c2C#N)cc1OC	-2.46
COc1ccnc(N2CCN(CC(=O)N3CCOCC3)CC2)n1	-7.37
C[C@@H](NCc1cccc(Cl)c1)c1onc(-c2ccccc2)c1C(=O)O	-4.98
O=C1N[C@@H]2CCN(C(=O)c3ccccc3)[C@@H]2C(=O)N1c1ccc(F)cc1	7.62
O=C(NCc1ccco1)c1cccc(C(=O)NCc2ccco2)n1	5.7
CCCc1cc(=O)[nH]c2nnc(SCC(N)=O)n12	13.8
CC1(C)OCC2(CO1)CN(C(=O)c1ccccc1Br)C2	-7.31
NC1CCc2c(ccc(=O)n2Cc2ccncc2)C1 (stereo not given)	-4.16
CC(NC(=O)N1CCN(c2ccc(Cl)cc2)CC1)C(=O)N1CCSCC1 (stereo not given)	25.4
O=C(COc1coc(CN2CCCCCC2)cc1=O)c1ccccc1	4.21
CNC(=O)C1Cn2ccnc2C2(CCN(CCF)CC2)O1 (stereo not given)	-12.6
O=C(COCc1nc(-c2ccncc2)no1)N1CCOCC1	-7.08
COc1ccccc1NC(=O)c1cnc(C2CCN(C(C)=O)C2)nc1C (stereo not given)	6.42
CCCC1c2cccn2CCN1S(=O)(=O)N1CCOCC1 (stereo not given)	1.26
Cc1ccc2nc(C(=O)N(C)[C@@H]3CC[C@@H](N4CCCC4)[C@@H]3O)cn2c1	1.67
O=C(c1ccc2[nH]nnc2c1)N1CC[C@H](O)[C@]2(CCCO2)C1	-2.98
O=C(O)COc1ccc(CN2CCCC(Cc3cccnc3)C2)cc1 (stereo not given)	-4.98
CC(=O)N1CCC(c2cncc(Cl)n2)CC1	3.8
CN(C)c1nc(O)cc(C2CCN(C(=O)Cc3ccccn3)C2)n1 (stereo not given)	-0.399
Cc1cc(Nc2cnccn2)nc(C2CCCN(CCO)C2)n1 (stereo not given)	-5.87
CC(=O)N1CCC(c2ncc3c(n2)CCN(C(=O)c2ccccc2)C3)C1 (stereo not given)	-8.69
NC(=O)C1(CCCc2ccncc2)CCCN1 (stereo not given)	-21.5

SMILES	cytotoxicity at 10 µM [%]
C=Cn1cc(CN2CCc3nc(-c4cccnc4)nc(O)c3C2)c(C)n1	-6.94
CC(=O)N1CCN(c2ccnc(C)n2)CC(COc2ccccc2)C1 (stereo not given)	-6.16
CCc1cc(C(=O)N2CCCC2c2nc(O)cc(CC)n2)on1 (stereo not given)	-7
O=C(C[S+]([O-])c1ccc(F)c(F)c1)NCc1cc(F)cc(F)c1 (stereo not given)	5.58
O=C(CS(=O)(=O)Cc1csc(-c2ccc(F)cc2)n1)NCC1CC1	-3.06
Cc1ccc(F)cc1S(=O)(=O)NCc1[nH]ncc1Br	10.3
O=C(NCc1cc(-c2ccccc2)no1)NCC1CCCO1 (stereo not given)	-3.01
Cc1ccc(N2CCCN(C(=O)CCc3ccsc3)CC2)nn1	-2.22
CN1CCN(CCOc2ccc(NC(=O)c3cnc[nH]3)cc2)CC1	0.71
Cc1ccc(CC(NC(=O)Cn2cnnn2)c2ccccn2)cc1 (stereo not given)	1.72
Cc1ncccc1C(=O)NC1CC(=O)N(CC(F)(F)F)C1 (stereo not given)	1.2
Cc1cccc(C(=O)N2CCSCC2)c1NC(=O)c1ccsc1	3.85
COc1ccc(-c2nc(CCNC(=O)NCC3CCOC3)co2)cc1 (stereo not given)	-3.1
COC(=O)N1CCCC(NC(=O)NCc2csc(C)n2)C1 (stereo not given)	3.93
Cc1ccc(-n2cnnn2)cc1NCC(=O)Nc1ccccc1Cl	7.95
CC(C)Cc1cc(NC(=O)c2ccc3[nH]nnc3c2)n(C)n1	-7
CN(C)c1nccc(CNC(=O)NCc2ccco2)n1	-2.48
O=C(NCc1ccon1)N1CCC(n2ccc(C(F)(F)F)n2)CC1	-0.0817
O=C(NCc1cccnc1)NC1CCCN(c2ncccn2)C1 (stereo not given)	-2.5
CC(=O)NCCNC(=O)CN1CCCC1Cn1nc(C)nc1C (stereo not given)	-1.26
COCC(O)CNC(=O)Nc1c(F)cc(F)cc1-c1ccccc1 (stereo not given)	-4.17
CC(=O)N1Cc2ccccc2CC1C(=O)Nc1ccc(N(C)C)cn1 (stereo not given)	-1.92

SMILES	cytotoxicity at 10 µM [%]
CCCOC1CCCN(C(=O)c2csc(S(N)(=O)=O)c2)C1 (stereo not given)	-5.45
CS(=O)(=O)CCNCc1ccc(OCc2ccncc2)cc1	-134
COc1ccccc1C1(CNCc2ccc([S+](C)[O-])cc2)CC1 (stereo not given)	7.56
CC(C)c1noc(CNc2ccc(OC(F)F)cc2OC(F)F)n1	23.6
O=C(NCc1nncn1C1CC1)c1ccc(F)c(COCC2CC2)c1	10.2
Cc1csc(C(C)(C)NCC(=O)N2CCCC(C(N)=O)C2)n1 (stereo not given)	5.73
CCc1nnsc1C(=O)N(C)Cc1ccco1	-45
Cc1noc(C2CCN(C(=O)c3c(C)noc3C)CC2)n1	5.65
CN(C)C(=O)CNC(=O)c1cc(Br)c2c(c1)OCCO2	16.4
COc1ccc(-n2cnnc2SCC(C)(C)O)cn1	13.5
Cc1cc(CN(C)C(=O)NC(C)c2nncn2C)no1 (stereo not given)	8.79
CCCOCC(=O)NC1CCc2nc(C)cn2C1 (stereo not given)	-2.88
CC(=O)N1CCC(c2nc3ccc(C)cn3n2)CC1	0.819
Cc1nocc1C(=O)N1CCOC2(COCCN(CC3CC3)C2)C1 (stereo not given)	3.42
COCCN1CCO[C@@H]2CN(C(=O)c3ccc4[nH]ccc4c3)CC[C@@H]2C1	-110
CC(=O)N1CCCN(C(=O)Nc2ccccc2N2CCOC2=O)CC1	0.334
CNc1ncc(C(=O)N[C@H]2CN(CCCSC)C[C@@H]2C2CC2)cn1	1.33
CCN(CC)c1ncccc1CNC(=O)c1cc2nc(C)cc(C)n2n1	6.43
COc1cc(CN2CC[C@@H](N3CCCCCC3)[C@H](O)C2)cc(Cl)c1OC	-1.47
COCC(=O)N1C[C@H]2CNC[C@@]2(C(=O)NCc2nc(C)cc(C)n2)C1	14.7
O=C(O)C1(n2ccc(-c3ccco3)n2)CCN(Cc2cccnc2)CC1	-131
CC(C)S(=O)(=O)N1CCC(Cc2cccc(C(=O)O)c2)C1 (stereo not given)	1.31

SMILES	cytotoxicity at 10 µM [%]
Cc1cc(CN2CCC(C(=O)O)(n3ccc(-c4ccco4)n3)CC2)on1	-131
COc1nc(C)c(C(=O)N2CCc3[nH]nc(C4CCCC4)c3C2)s1	7.51
CCCc1ccc(CN2CCC3(CCC(=O)N(C(C)C(=O)O)C3)CC2)o1 (stereo not given)	-2.69
Cc1cnn(CC(=O)N2CCC3(CCC(=O)N(CCCO)C3)CC2)c1	-9.44
Cc1nccn1CCC1CCCCN1Cc1ccc(O)cc1Cl (stereo not given)	-4.23
Cc1noc(C)c1CCNc1nccc(CCC(F)(F)F)n1	-158
CCC(CO)n1cnc2scc(C)c2c1=O (stereo not given)	-7.37
Cc1ccc(NCCCc2c(C)noc2C)nn1	8.12
Cn1nccc1CNC(=O)Cn1nc(C(F)(F)F)cc1C1CC1	-6.36
NC(=O)C1(CCCc2cccnc2)CCCN(c2ncccn2)C1 (stereo not given)	3.61
Cc1nccn1C1CCCN(C(=O)CCOCC(F)(F)F)C1 (stereo not given)	-11.4
CNc1snc(C)c1C(=O)N1CCC(Nc2ccc(C)nn2)CC1	-8.27
Cc1ccc(NC2CCN(C(=O)c3c(C)nn(C)c3Cl)CC2)nn1	-11.6
CSCCCN1CCCC1c1noc(C(C)C)n1 (stereo not given)	-12.5
Cc1noc(C)c1CCC(=O)N1CCCN(C)CC1	-14.1
CC(NC(=O)CCc1ccsc1)c1ccc2c(c1)NC(=O)CO2 (stereo not given)	-6.16
Cc1noc(C)c1CCC(=O)N1CCN(Cc2cscn2)CC1	-6.28
CC(C)c1nc2n(n1)CC(NCc1nc(-c3ccccn3)no1)CC2 (stereo not given)	-5.08
O=C(O)C1CCCCN1C(=O)c1cccc(C(F)(F)F)c1 (stereo not given)	-5.95
COc1ccccc1CC(=O)N1CCC(NCc2c[nH]nc2C)CC1	-13.5
O=C(NCCNc1ncccn1)Nc1cc(C(F)(F)F)c[nH]c1=O	-4.69
Cc1cnn(C2CCCN(C(=O)CCCNc3ncccn3)C2)c1 (stereo not given)	-3.27

SMILES	cytotoxicity at 10 µM [%]
CCc1cccc(OCC(=O)N2CCCC(n3cncn3)C2)c1 (stereo not given)	-7.62
Cn1cc(CN(Cc2ccccc2)Cc2ccccn2)cn1	19.1
O=C(CN1CCC(c2cc(=O)n3c(n2)CCCCC3)C1)N1CCCCC1 (stereo not given)	-22.8
Cc1ccccc1C(=O)N1CCOCC1CN(C)C (stereo not given)	-2.1
CN1CCC(CN2CCC3(CCCN(Cc4ccoc4)C3)C2=O)CC1 (stereo not given)	-12.9
Fc1ccc(CN2CCC(F)(F)C3(CCN(c4cnccn4)C3)C2)cc1 (stereo not given)	8.62
CNC(=O)CNCc1c[nH]nc1-c1cc2ccccc2o1	6.7
COCc1cncc2c1CCN(Cc1cccs1)C2	-0.95
O=C(Cc1ccccc1)N1CCC2(CCN2Cc2ccc(F)cc2)C1 (stereo not given)	2.17
O=C1[C@H]2CN(C(=O)[C@H]3CCCO3)C[C@H]2CN1CCN1CCCC1	-3.66
CN(Cc1cncnc1)Cc1cn2c(n1)CN(C1CCOC1)CC2 (stereo not given)	-9.36
CC(C)N1CCO[C@H]2CN(C(=O)c3ccncc3F)C[C@H]21	-146
NC(=O)COc1ccc(CNCc2cc(F)ccc2F)cc1	18.5
c1ccc(OCC2C[C@@H]3[C@@H](C2)OCCN3CC2CCOCC2)nc1 (stereo not given in full)	2.75
CN(C)C(=O)[C@H]1C[C@H]2OCC[C@H]2N(CCOc2ccc(Cl)cc2)C1	-115
CCN1CC(=O)NCC12CCN(C(=O)c1ccco1)C2 (stereo not given)	-2.86
O=C(c1cccc(F)c1)N1CCC2(CC1)CC(N1CCOCC1)C2	-8.02
O=S(=O)(N[C@@H]1CCO[C@]2(CCN(CC3CCOCC3)C2)C1)C1CC1	-142
CN1CC(=O)N(c2cccc(F)c2)CC12CCN(Cc1cccnc1)C2 (stereo not given)	9.69
O=C(Nc1ccc(F)cc1)N1C[C@@H]2C[C@H](C(=O)N3CCOCC3)[C@H](C1)O2	3.41
COCCN1C(=O)[C@@H]2CC[C@H]1CN(S(=O)(=O)c1ccc(OC)cc1)C2	6.35
O=C1C[C@@H]2CC[C@H](CN1)N2C(=O)CCCc1ccc(Cl)cc1	-7.05
